Experiments:
[1] = Selectivity index, ratio of CC50 for human HepG2.2.15 cells to IC50 for HBV infected in human HepG2.2.15 cells assessed as inhibition of viral DNA replication; assay type: functional
How it was run: (§1)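 Selectivity index was calculated as CC50 (HepG 2.2.15 cytotoxicity) divided by IC50 for the given marker (HBV DNA replication, HBeAg or HBsAg), all measured in HepG 2.2.15 cells.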

[2] = tested on: Hepatitis B virus; assay: Antiviral activity against HBV infected in human HepG2.2.15 cells assessed as inhibition of viral DNA replication; assay type: functional, organism-based; details: HepG2 2.2.15
How it was run: (§2)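 Assayed in HBV-producing HepG 2.2.15 cells, with tenofovir as positive control. HBsAg, HBeAg and HBV DNA replication were each measured, and IC50 was taken as the compound concentration giving 50% inhibition of the given marker.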

[3] = Selectivity index, ratio of CC50 for human HepG2.2.15 cells to IC50 for HBV infected in human HepG2.2.15 cells assessed as inhibition of viral e antigen production; assay type: functional; how it was run: as §1
[4] = tested on: Hepatitis B virus; assay: Antiviral activity against HBV infected in human HepG2.2.15 cells assessed as inhibition of viral e antigen production; assay type: functional, organism-based; details: HepG2 2.2.15; how it was run: as §2
[5] = Selectivity index, ratio of CC50 for human HepG2.2.15 cells to IC50 for HBV infected in human HepG2.2.15 cells assessed as inhibition of viral surface antigen production; assay type: functional; how it was run: as §1
[6] = tested on: Hepatitis B virus; assay: Antiviral activity against HBV infected in human HepG2.2.15 cells assessed as inhibition of viral surface antigen production; assay type: functional, organism-based; details: HepG2 2.2.15; how it was run: as §2
[7] = Cytotoxicity against human HepG2.2.15 cells; assay type: cell-based, HepG2 2.2.15
How it was run: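 Cytotoxicity was tested in HepG 2.2.15 cells alongside the anti-HBV assay. CC50 was taken as the compound concentration required to destroy 50% of the cells.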

Structure (SMILES) | Ratio CC50/IC50 [1] | IC50 [2] | Ratio CC50/IC50 [3] | IC50 [4] | Ratio CC50/IC50 [5] | IC50 [6] | CC50 [7]
CC(=O)OC(C)(C)CCC(=O)[C@](C)(O)[C@H]1[C@H](O)C[C@@]2(C)[C@@H]3C[C@@H](O)[C@]4(OC(=O)c5cccc(Cl)c5)[C@@H](C[C@H](O)[C@@H](O)C4(C)C)[C@]3(C)C(=O)C[C@]12C | 50.9 | 7.2 µM | 11.9 | 30.9 µM | 15.3 | 24 µM | 366 µM
CC(=O)O[C@@H]1[C@@H](O)C[C@@H]2C(=CC[C@@H]3[C@@]2(C)C(=O)C[C@]2(C)[C@@H]([C@@](C)(O)C(=O)CCC(C)(C)OC(C)=O)[C@H](O)C[C@@]32C)C1(C)C | 89.7 | 2.8 µM | <1 | > 254 µM | 1.3 | 190 µM | 254 µM
